Compound activity as filed in PubChem BioAssay.
PRMT1 FP inh = PRMT1 methyltransferase inhibitors, primary screen, biochemical, fluorescence polarization. Protein arginine N-methyltransferase 1 (Homo sapiens), Q99873. recombinant PRMT1, activity-based probe fluorescence polarization. inhibition, % at 2.79 µM. actives 1.3% (n = 370,000). AID 652257, 2013;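 active = inhibition above about 21% made by adding two undisclosed values, limit read from the data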
MBD2 inh = inhibitors of MBD2 binding to methylated DNA, primary screen, biochemical, TR-FRET, DNA-binding domain, human. Methyl-CpG-binding domain protein 2 (Homo sapiens), Q9UBB5. MBD2 binding to methylated oligonucleotide. inhibition, % at 4.4 µM. actives 0.31% (n = 370,000). AID 686964, 2013; in the data active = inhibition above about 13%
TDP2 absorb = human TDP2 enzyme inhibitors, primary screen, biochemical, epi absorbance, recombinant enzyme | AID 720702, 2013 | inhibition, % at 12.8 µM | T5PNP hydrolysis, p-nitrophenol absorbance 415 nm | Tyrosyl-DNA phosphodiesterase 2 (Homo sapiens), O95551 | actives 0.34% (n = 370,000);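 active = inhibition above the mean of all tested compounds plus 3 SD, set per campaign, cut at about 25% in these data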
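test system = human TDP2 enzyme | input = TDP2 enzyme at 120 nM final | medium = 50 mM Tris-HCl pH 7.5 with Mg2+, KCl, DTT, BSA | also added = T5PNP substrate, 5 mM | times = 2 h at 37 °C | technique = epi absorbance | benchmarks = high control without enzyme, low control DMSO plus TDP2 | replication = each compound tested once, singlicate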
SIAE primary = human SIAE inhibitors, primary screen, biochemical, fluorescence polarization, FP-Rh probe, 1536-well HTS; Sialate O-acetylesterase (Homo sapiens), Q9HAT2; SIAE FP-Rh probe binding; inhibition, % at 9.66 µM; actives 0.69% (n = 370,000); AID 1053197, 2014;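 active = inhibition above a cutoff: mean of compounds within the control limits plus 3 SD of those, cut at about 17% in these data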
Target sequence (Q9HAT2 whole entry, looked up): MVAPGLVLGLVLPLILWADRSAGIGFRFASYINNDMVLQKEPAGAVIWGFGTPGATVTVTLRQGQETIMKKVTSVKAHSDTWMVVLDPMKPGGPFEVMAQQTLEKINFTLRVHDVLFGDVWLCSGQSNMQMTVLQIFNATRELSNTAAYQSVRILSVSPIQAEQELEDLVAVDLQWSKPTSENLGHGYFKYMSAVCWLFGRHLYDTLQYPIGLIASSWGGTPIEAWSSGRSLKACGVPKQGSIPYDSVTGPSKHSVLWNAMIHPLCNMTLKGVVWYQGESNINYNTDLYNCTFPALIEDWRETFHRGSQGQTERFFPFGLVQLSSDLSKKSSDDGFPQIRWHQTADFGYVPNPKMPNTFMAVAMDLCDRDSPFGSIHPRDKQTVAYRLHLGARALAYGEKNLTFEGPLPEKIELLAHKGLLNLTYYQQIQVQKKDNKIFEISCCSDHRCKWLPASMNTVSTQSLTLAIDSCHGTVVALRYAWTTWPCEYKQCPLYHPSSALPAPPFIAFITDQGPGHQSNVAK
LEDGF integ inh = blockers of LEDGF/p75-dependent integrase strand transfer – biochemical, TR-FRET, high throughput, primary screen; TR-FRET IN-LEDGF/p75 DNA integration, Eu/Cy5; inhibition, % at 3.7 µM; actives 0.64% (n = 370,000); AID 743269, 2014;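 active = inhibition above the screen-wide mean plus 3 SD, cut at about 13% in these data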;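 note: signal is the Cy5 over europium emission ratio at 671 and 618 nm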
UHRF1 binding = UHRF1 methylated DNA binding inhibitors, primary screen, counter-screen for MBD2 inhibitor project, biochemical, TR-FRET, human UHRF1, single concentration. UHRF1 binding to methylated oligo. actives 0.75% (n = 370,000). inhibition, % at 4.4 µM. E3 ubiquitin-protein ligase UHRF1 (Homo sapiens), Q96T88; in the data active = inhibition above about 21%;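 note: UHRF1 SRA domain binding a hemimethylated CpG hairpin DNA probe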
PRMT1 confirm = PRMT1 methyltransferase inhibitors, confirmation, biochemical, fluorescence polarization, triplicate | shares compounds with PRMT1 FP inh | recombinant His-PRMT1, activity-based probe fluorescence polarization | inhibition, % at 2.79 µM | actives 42% (n = 3,300) | AID 687036, 2013;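 active = mean inhibition across replicates above the hit cutoff derived for the earlier primary screen, cut at about 22% in these data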
Of the large screens only hits and unclear results are named; the others gave an inactive call (follow-up assays come after a bar, where shown). The list is not random: actives were taken first. Their share in the collection is about 3.3%.

Cc1cc(C)cc(OCC(=O)Nc2nc(-c3cccnc3)cs2)c1	PRMT1 FP inh 35 | PRMT1 confirm inactive
O=[N+]([O-])c1c(Nc2ccccc2O)ccc2nonc12	none
CCCNc1nc(Cl)nc(Nc2ccc(Cl)cc2)n1	none
Cc1cccc(NC(=O)N2CCC(N(C)CCC(C)C)CC2)c1	none
CCOC(=O)[C@@]12CN(C(=O)OC(C)(C)C)CC=C1N(Cc1ccc(OC)cc1)C(=O)[C@H]2CC(=O)NCCC(C)C	none
CCCCc1c(O)nc(SCC(=O)c2ccccc2)[nH]c1=O	PRMT1 FP inh 40 | PRMT1 confirm 38
CCN(CC)C(=O)[C@H]1C[C@H](CC(=O)NC/C=C(\C)CCC=C(C)C)C(=O)N2CCc3c([nH]c4cc(-c5ccco5)ccc34)[C@]12C	none
O=C(COc1ccccc1F)OCC(=O)c1ccc([N+](=O)[O-])cc1	PRMT1 FP inh 46 | PRMT1 confirm 34
COC(=O)[C@]12C[C@H](CC(=O)N3CCSCC3)C(=O)N(Cc3ccc(Cl)cc3Cl)C1=C[C@H](COCc1ccccc1)O[C@@H]2C	none
O=C(CSc1nnc(-c2ccncc2)n1-c1ccccc1)Nc1ccc2c(c1)OCCO2	none
C=CCN1C[C@@H](COCc2ccccc2)Oc2cccc(F)c2S1(=O)=O	none
O=C1/C(=C/c2ccccc2O)SC(=S)N1Cc1cccnc1	PRMT1 FP inh 55 | PRMT1 confirm 35
COc1sc(SC)cc1/C=N/NC(=O)c1ccncc1	PRMT1 FP inh 38 | PRMT1 confirm inactive
Cc1ccc(/C=c2/sc3n(c2=O)CCCN=3)o1	none
NC(CO)C(=O)NNCc1ccc(O)c(O)c1O (stereo not given)	PRMT1 FP inh 30, LEDGF integ inh 43 | PRMT1 confirm 41
CCOC(=O)c1sc2nc(C)cc(C)c2c1N	none
Nc1ccc(S(=O)(=O)O)cn1	none
COc1ccccc1NS(=O)(=O)c1cccc(NC(=O)Nc2ccccc2)c1	none
COCc1ccc(C(=O)Nc2ccc(C(=O)O)cc2)o1	none
CCOC(=O)C1CCCN(C2CC(=O)N(c3ccc(NC(C)=O)cc3)C2=O)C1 (stereo not given)	PRMT1 FP inh 37 | PRMT1 confirm inactive
CC(=O)Oc1ccc(N2C(=O)CC(N3CCOCC3)C2=O)cc1 (stereo not given)	PRMT1 FP inh 43 | PRMT1 confirm inactive
CC(=O)c1cc(-c2cccc(C#N)c2)c(=O)n2c1CCC2	none
CCCCNC(=O)C1(C(C)=O)CC(C(=O)OCC)=NO1 (stereo not given)	none
C/C=C/C=C/C(=O)c1cc(C)c(OC(=O)CNC(=O)OC(C)(C)C)c(C)c1O	none
Cc1c(Nc2nc3ccccc3nc2N2CCN(c3ccccc3)CC2)c(=O)n(-c2ccccc2)n1C	none
On1ccccc1=S	PRMT1 FP inh 88 | PRMT1 confirm 88
COc1ccc(OCC(=O)Nn2c(-c3ccc(OC)cc3)nc3ccccc3c2=O)cc1	none
CCOC(=O)[C@@]12CCCC=C1N(CCc1ccc(Cl)cc1)C(=O)[C@H]2CC(=O)NCc1ccc(C)o1	none
COC(=O)C1=C(C)NC(=S)NC1c1ccc(-c2ccccc2C(=O)OC)o1 (stereo not given)	PRMT1 FP inh 31, UHRF1 binding 22 | PRMT1 confirm inactive
CC(=O)N1CCCN(C(=O)Cn2cnc3ccccc3c2=O)CC1	none
